UBC13 inh: UBC13 polyubiquitin chain formation inhibitors, primary screen, biochemical, TR-FRET, uHTS; Ubiquitin-conjugating enzyme E2 N (Homo sapiens), P61088; inhibition, % at 20 µM; 330,000 compounds, 0.47% hits; AID 485273, 2010; in the data active = inhibition above about 45%, passing the limit was not always enough; inconclusive = no clear call, values can overlap the other calls
Target sequence (P61088 whole entry, looked up): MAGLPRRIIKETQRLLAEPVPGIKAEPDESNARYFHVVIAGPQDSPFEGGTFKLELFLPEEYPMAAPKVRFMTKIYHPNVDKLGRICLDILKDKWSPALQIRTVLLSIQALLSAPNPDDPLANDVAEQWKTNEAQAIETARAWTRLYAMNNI
MEKK3 PB1 HTS: modulators of MEKK3-MEK5 PB1 binding, primary screen, biochemical, wildtype MEKK3, multiplex bead flow cytometry, Alexa488-MEK5 | Mitogen-activated protein kinase kinase kinase 3 (Homo sapiens), Q99759 | bead-based flow cytometry, Alexa488-MEK5 binding to MEKK3; actives lie on both sides; 0 = blocked by unlabeled MEK5, 100 = vehicle | binding response (% of control), % at 10 µM | 290,000 compounds, 1.4% hits | AID 1529, 2009;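 active = binding response more than 3 SD above or below the average of its plate-row segment, actives on both sides; inconclusive = wells at one plate position flagged as instrument error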;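 also: Alexa488 bead fluorescence after subtracting the streptavidin-only scavenger bead signal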
DSG3 Ab inh: inhibitors of pemphigus antibody binding to DSG3, primary screen, biochemical, bead-based, flow cytometry, scFv-GFP | Desmoglein-3 (Homo sapiens), P32926 | DSG3-coupled beads, scFv-anti-DSG3-GFP binding; hits give low values | binding (percent of control), % at 10 µM | 310,000 compounds, 0.48% hits | AID 588358, 2011;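 active = binding more than 3 SD below its plate's average and above zero; inconclusive = below that plate limit but binding exactly zero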;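 also: hits lower antibody fragment binding to DSG3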
MEKK2wt PB1 HTS: modulators of MEK5 binding to wildtype MEKK2, primary screen, biochemical, multiplex bead flow cytometry, Alexa488-MEK5 | Mitogen-activated protein kinase kinase kinase 2 (Homo sapiens), Q9Y2U5 | Alexa488-MEK5 binding to MEKK2 WT; actives lie on both sides | binding response (% of control), % at 10 µM | 290,000 compounds, 1.1% hits | AID 1531, 2009; in the data active = binding response below about 67% or above about 130%; inconclusive = no clear call, values can overlap the other calls; inactive = in between
Apaf1 inhib: inhibitors of human Apaf-1 apoptosome, primary screen, biochemical, DEVD-Rh110 fluorescence, uHTS | Apoptotic protease-activating factor 1 (Homo sapiens), O14727 | 330,000 compounds, 0.71% hits | AID 489030, 2010 | reconstituted apoptosome caspase-3 activity | inhibition, % at 20 µM; active = inhibition of at least 40% at 20 µM;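 also: plate controls were DMSO wells for no effect and DEVD-CHO caspase inhibitor wells for full effect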
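Assay system: Apoptosome proteins | Medium: pH 7.5 Hepes buffer with CHAPS, BSA, DTT | Also added: Cytochrome c and DEVD-Rh110 substrate | Times: 30 min plus 50 min, RT | Detection: Rhodamine 110 fluorescence at Ex 480/Em 540 nm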
MEKK2 mut-MEK5: MEK5 binding signal on mutant MEKK2 PB1, primary screen, biochemical, multiplex bead flow cytometry, Alexa488-MEK5 | AID 1530, 2009 | Alexa488-MEK5 binding to MEKK2 mutant | 290,000 compounds, 0.35% hits | percent response, % at 10 µM; in the data active = percent response above about 24%, passing the limit was not always enough
Active calls of the source: *; ? = inconclusive; / = not tested or not shown. Sampled rows, rich in hits. Any-hit rate of the full collection: about 3.2%.

SMILES	UBC13 inh	MEKK3 PB1 HTS	DSG3 Ab inh	MEKK2wt PB1 HTS	Apaf1 inhib	MEKK2 mut-MEK5
C=C(C)CC(NCCc1ccccc1)c1ccco1 (stereo not drawn)	/	98.0	100.5	164.0*	/	-15.0
CCN(CC(=O)Nc1c(F)cccc1F)C(=O)C1CC(=O)N(CCc2ccc(OC)c(OC)c2)C1 (stereo not drawn)	-17.0	/	101.5	/	0.4	/
COc1ccc([C@H](C)NC[C@H](O)c2ccc(O)c(NC=O)c2)cc1	9.2	112.0	107.1	87.0	3.3	7.0
CCOC(=O)CSc1nnc(-c2ccccc2NC(=O)c2ccccc2)o1	0.6	100.0	69.0*	100.0	-7.6	0.0
COc1ccc(OC)c(/C=N/NC(=O)C(=O)N/N=C/c2cc(OC)ccc2OC)c1	/	107.0	53.8*	104.0	/	1.0
COc1ccc(C2c3c(ccc4ccccc34)Oc3ncn4nc(-c5ccco5)nc4c32)cc1 (stereo not drawn)	-9.1	126.0	99.7	106.0	14.9	1.0
CC(=O)Nc1ccc(NC(=O)CC2(CC(=O)N3CCOCC3)CCCC2)cc1	2.9	/	96.8	/	-2.0	/
C/C(=N\NC(=O)c1ccccc1Cl)c1ccccn1	-23.7	104.0	61.4*	102.0	-1.2	6.0
C#CCOCCOCCOCCNc1nc(N2CCN(C(=O)[C@H](CCC(=O)O)n3cc(C(N)CC(C)C)nn3)CC2)nc(N2CCN(C(=O)[C@H](Cc3ccc(O)cc3)n3cc(C(N)[C@H](C)CC)nn3)CC2)n1 (stereo partly drawn)	-6.6	96.0	/	97.0	8.1	-5.0
O=C(Cc1cccc(NC(=O)C2CCCN(C(=O)C3CCCC3)C2)c1)Nc1ccc(C(=O)N2CCCCC2)cc1 (stereo not drawn)	/	/	93.3	/	/	/
C=CCN1[C@@H](Cc2ccccc2)COCCS1(=O)=O	/	/	94.9	/	/	/
COc1ccc(OC)c(S(=O)(=O)N2CCN(C(=O)CCc3ccccc3)CC2)c1	-6.9	100.0	98.9	104.0	4.8	4.0
S=c1[nH]c(-c2ccccc2)cn1/N=C/c1cccnc1	-1.9	97.0	79.9*	100.0	-23.9	-2.0
Cc1ccc(OCC(O)CN2C(=O)NC(C)(C)C2=O)cc1C (stereo not drawn)	4.4	99.0	/	103.0	-11.0	3.0
O=C(c1cccc(S(=O)(=O)N2CCN(c3ccc(F)cc3)CC2)c1)N1CCCCCCC1	27.8	/	101.0	/	41.8*	/
C[C@@H](NC(=O)c1[nH]cnc1C(=O)Nc1cccc(Cl)c1)c1ccccc1	6.7	/	101.3	/	15.4	/
CCn1nc(C)c(CN2CCC(C(=O)Nc3cccc(-c4cccc(Cl)c4)c3)CC2)c1C	29.4	100.0	107.5	146.0*	20.3	12.0
C#CCOCCOCCOCCNc1nc(N2CCN(C(=O)Cn3cc(CCCCN)nn3)CC2)nc(N2CCN(C(=O)[C@H]([C@@H](C)CC)n3cc(CCCN=C(N)N)nn3)CC2)n1	27.4	/	110.9	/	20.5	/
CCCCCCOc1ccc(N2C(=O)CC(NCc3ccc(S(N)(=O)=O)cc3)C2=O)cc1 (stereo not drawn)	-8.0	95.0	108.1	-4.0*	-15.8	-2.0
Cc1ccccc1NC(=O)/C(C#N)=C/c1ccc(-c2ccc(Cl)c(C(=O)O)c2)o1	-12.7	97.0	92.0	101.0	5.9	4.0
COc1ccc(/C=N/NC(=S)NCC2CCCO2)cc1 (stereo not drawn)	-0.7	94.0	108.9	95.0	6.5	-4.0
Nc1c(-c2cccs2)cnn1-c1nc(-c2ccc(F)cc2)cs1	-23.3	100.0	-16.2*	98.0	-2.2	2.0
CCOC(=O)C1(Cc2ccccc2C#N)CCCCC1=O (stereo not drawn)	/	/	87.1	/	/	/
CCC1CCCCN1CCCNC(=O)C1CCN(S(=O)(=O)N2CCCCC2)CC1 (stereo not drawn)	3.8	105.0	92.5	118.0	11.4	2.0
COc1ccc(C2N(C(=O)N(C)C)CCN2S(=O)(=O)c2ccc(OC)cc2)cc1 (stereo not drawn)	2.4	102.0	/	97.0	4.9	3.0
Cc1nc2nc(-c3ccco3)[nH]n2c(=O)c1C	1.4	97.0	65.4*	98.0	-9.9	0.0
CN(C)CCCN(C(=O)c1cc(-c2cccs2)nc2ccccc12)c1nc2ccc(F)cc2s1	18.1	109.0	/	203.0*	25.2	54.0*

Assay outcomes (PubChem BioAssay)
